Results published in ChEMBL document CHEMBL3297658, “Potent fluorinated agelastatin analogues for chronic lymphocytic leukemia: design, synthesis, and pharmacokinetic studies” (J Med Chem, 2014).

What was measured:
[1] = Antitumor activity against human JVM2 cells assessed as cell viability after 48 hrs by FACS analysis; assay type: functional, cell-based; conditions: JVM-2, 48 h
Procedure, shortened: (§1)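 Primary CLL patient cells or JVM-2 line cultured 48 h (37 °C, 5% CO2) in RPMI + 10% FBS with graded compound. Stained 30 min at 37 °C with 40 nM DiOC6 and 10 μg/mL PI, then flow cytometry (525 nm DiOC6, 600 nm PI). Viability = % DiOC6+/PI− relative to untreated or vehicle control. EC50 and SE fitted from dose–response curves.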

HeLa = assay: Antitumor activity against human HeLa cells assessed as cell viability by MTT assay; assay type: functional, cell-based
Procedure, shortened: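 Adherent HeLa cells exposed to compound, then medium replaced with 0.5 mg/mL MTT in phenol-red-free RPMI and incubated overnight at 37 °C. Lysed with 15% SDS/0.015 M HCl and OD read at 570 nm once formazan dissolved. EC50 and SE derived from dose–response curves.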

[2] = Antitumor activity against CLL2 cells isolated from CLL patient assessed as cell viability after 48 hrs by FACS analysis; assay type: functional, cell-based, Homo sapiens; conditions: Homo sapiens, CLL2, 48 h; procedure, shortened: as §1
[3] = Antitumor activity against CLL1 cells isolated from CLL patient assessed as cell viability after 48 hrs by FACS analysis; assay type: functional, cell-based; conditions: Homo sapiens; procedure, shortened: as §1
[4] = Antitumor activity against CLL6 cells isolated from CLL patient assessed as cell viability after 48 hrs by FACS analysis; assay type: functional, cell-based; conditions: Homo sapiens, CLL6, 48 h; procedure, shortened: as §1
[5] = Antitumor activity against CLL5 cells isolated from CLL patient assessed as cell viability after 48 hrs by FACS analysis; assay type: functional, cell-based; conditions: Homo sapiens; procedure, shortened: as §1
[6] = Antitumor activity against CLL3 cells isolated from CLL patient assessed as cell viability after 48 hrs by FACS analysis; assay type: functional, cell-based; conditions: Homo sapiens; procedure, shortened: as §1
[7] = Antitumor activity against CLL4 cells isolated from CLL patient assessed as cell viability after 48 hrs by FACS analysis; assay type: functional, cell-based; conditions: Homo sapiens; procedure, shortened: as §1
Liver = assay: Metabolic stability in mouse liver microsomes at 100 uM measured after 1 hr by LC/MS analysis in presence of 1 mM NADPH; assay type: ADME
Procedure, shortened: (§2)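 Microsomes (final protein 5 mg/mL, mouse or human) in 0.1 M sodium phosphate pH 7.4 with compound at 100 μM final (DMSO <1%). Preincubated 5 min at 37 °C, started with NADPH (1 mM final), run 60 min at 37 °C with agitation. Stopped with MeOH and centrifuged; supernatant analysed by LCMS. Controls: zero time, no NADPH, heat-inactivated microsomes, and 7-ethoxycoumarin as CYP substrate.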

Liver microsome = assay: Metabolic stability in human liver microsomes at 100 uM measured after 1 hr by LC/MS analysis in presence of 1 mM NADPH; assay type: ADME; procedure, shortened: as §2

SMILES | EC50 [1] [µM] | EC50 (HeLa) [µM] | EC50 [2] [µM] | EC50 [3] [µM] | EC50 [4] [µM] | EC50 [5] [µM] | EC50 [6] [µM] | EC50 [7] [µM] | Stability (Liver) | Stability (Liver microsome)
CN1C(=O)N[C@H]2[C@@H]3NC(=O)c4cc(C(F)(F)F)c(C(F)(F)F)n4[C@@H]3C[C@]21O | 41 | 153 | 19.2 | – | – | – | – | – | – | –
CN1C(=O)N[C@H]2[C@@H]3NC(=O)c4cc(Cl)cn4[C@@H]3C[C@]21O | 5.33 | – | 6.05 | 35.9 | – | – | – | – | – | –
CN1C(=O)N[C@H]2[C@@H]3NC(=O)c4cc(Cl)c(Cl)n4[C@@H]3C[C@]21O | 0.28 | 0.6 | 0.52 | 1.56 | 7.5 | 2.02 | 0.98 | 4.42 | – | –
CN1C(=O)N[C@@]2(O)[C@@H]3NC(=O)c4ccc(Br)n4[C@@H]3C[C@@]12O | 4.07 | 7.63 | 10 | 84.6 | – | – | – | – | – | –
CN1C(=O)N[C@H]2[C@@H]3NC(=O)c4cc(Br)c(Br)n4[C@@H]3C[C@]21O | 3.53 | – | 4.46 | 26.3 | – | – | – | – | – | –
CN1C(=O)N[C@H]2[C@@H]3NC(=O)c4cccn4[C@@H]3C[C@]21O | 120 | 61.5 | 3.9 | 541 | – | – | – | – | Stable | Stable
Nc1nc(F)nc2c1ncn2[C@@H]1O[C@H](CO)[C@@H](O)[C@@H]1O [FLUDARABINE] | 10.4 | 16 | 2.66 | 17.1 | 1.6 | 0.16 | 0.35 | 0.64 | – | –
CN1C(=O)N[C@H]2[C@@H]3NC(=O)c4cc(Br)cn4[C@@H]3C[C@]21O | 71.5 | – | 9.22 | 19.4 | – | – | – | – | – | –
CN1C(=O)N[C@H]2[C@@H]3NC(=O)c4cc(I)cn4[C@@H]3C[C@]21O | 222 | 0.061 | 94.9 | 25.5 | – | – | – | – | – | –
CN1C(=O)N[C@H]2[C@@H]3NC(=O)c4cc(C(F)(F)F)cn4[C@@H]3C[C@]21O | 22.8 | 19.6 | 4.68 | 45.1 | – | – | – | – | – | –
CN1C(=O)N[C@H]2[C@@H]3NC(=O)c4ccc(C(F)F)n4[C@@H]3C[C@]21O | 4.66 | 4.01 | 5.44 | 13 | – | – | – | – | – | –
